# Data as given in ChEMBL document CHEMBL4477212 (J Med Chem, 2016).
# Experiments:
# [1] = target: Human immunodeficiency virus type 1 integrase (Human immunodeficiency virus 1, UniProt Q7ZJM1); assay: Inhibition of HIV1 recombinant integrase expressed in Escherichia coli using [32P]-labeled oligonucleotide as substrate after 60 mins by strand transfer activity assay
# [2] = test system: CEM-SS; assay: Cytotoxicity against human CEM-SS cells assessed as cell viability at 10 uM after 6 days by MTS assay; type: cell-based; details: 144 h
# Summary of the method: (§1)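 Single-concentration screen (10 μM) in CEM-SS cells infected with pre-titered HIV-1 IIIB, sized so virus control wells lose 70–95% viability. Incubation was 6 days and read-out was by MTS. Percent CPE reduction was calculated against virus control wells (cells plus virus). Percent viability was calculated against cell-only control wells. Plates included compound toxicity and colorimetric controls, and AZT as positive control.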
# [3] = test system: Human immunodeficiency virus 1; assay: Antiviral activity against HIV1 3B infected in human CEM-SS cells assessed as reduction of virus-induced cytopathic effect at 10 uM after 6 days by MTS assay; type: functional; set-up: scale not given: the % may be the effect or the level left; summary of the method: as §1
# [4] = test system: Human immunodeficiency virus 1; assay: Fold resistance, ratio of EC50 for raltegravir-resistant HIV1 1556-1 expressing integrase Y143C mutant to EC50 for HIV1 expressing wild-type integrase; type: functional
# [5] = test system: Human immunodeficiency virus 1; assay: Fold resistance, ratio of EC50 for raltegravir-resistant HIV1 4736-2 expressing integrase N155H mutant to EC50 for HIV1 expressing wild-type integrase; type: functional
# [6] = test system: Human immunodeficiency virus 1; assay: Fold resistance, ratio of EC50 for raltegravir-resistant HIV1 8070-2 expressing integrase G140S/Q148H mutant to EC50 for HIV1 expressing wild-type integrase; type: functional
# [7] = test system: Human immunodeficiency virus 1; assay: Fold resistance, ratio of EC50 for raltegravir-resistant HIV1 8070-1 expressing integrase G140S/Y143H/Q148H mutant to EC50 for HIV1 expressing wild-type integrase; type: functional
# [8] = Intrinsic clearance in mouse liver microsomes assessed as glucuronidation during phase 2 measured per mg of protein; type: ADME, Microsome
# [9] = Plasma protein binding in mouse; type: ADME, cell-free
# [10] = Therapeutic index, ratio of CC50 for human CEM-SS cells to EC50 for HIV1 3B infected in human CEM-SS cells; type: toxicity, cell-based; details: read-out: Ratio CC50/EC50
# [11] = test system: Human immunodeficiency virus 1; assay: Antiviral activity against HIV1 3B infected in human CEM-SS cells assessed as reduction of virus-induced cytopathic effect after 6 days by MTS assay; type: functional, organism-based; details: Human immunodeficiency virus 1, 3B, 144 h
# [12] = target: Human immunodeficiency virus type 1 reverse transcriptase (Human immunodeficiency virus 1, UniProt Q72547); assay: Inhibition of RNase H activity of full length HIV1 reverse transcriptase using RNA-DNA duplex HTS-1 substrate
# [13] = Intrinsic clearance in human liver microsomes during phase 1 measured per mg of protein; type: ADME, Microsome
# [14] = test system: Human immunodeficiency virus 1; assay: Antiviral activity against HIV1 infected in human P4R5 cells assessed as reduction of virus replication preincubated with cells for 24 hrs followed by viral infection for 48 hrs by 4-methylumbelliferylgalactoside-based MAGI assay; type: functional, organism-based
# [15] = Half life in mouse plasma; type: ADME, cell-free
# [16] = test system: CEM-SS; assay: Cytotoxicity against human CEM-SS cells assessed as cell death after 6 days by MTS assay; type: cell-based; details: 144 h
# Summary of the method: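 Dose-response format in CEM-SS cells exposed to compound alone (toxicity control wells) alongside the HIV-1 IIIB cytoprotection plates. Incubation was 6 days and viability was measured by MTS. CC50 is the concentration giving 50% cell death, determined from the dose-response data.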
# [17] = Half life in human plasma; type: ADME, cell-free
# [18] = Half life of the compound in DPBS; type: physicochemical
# [19] = Aqueous solubility of the compound in DPBS; type: physicochemical; details: buffer
# [20] = Plasma protein binding in human; type: ADME, cell-free
# [21] = Intrinsic clearance in human liver microsomes assessed as glucuronidation during phase 2 measured per mg of protein
# Chain of Human immunodeficiency virus type 1 integrase (Q7ZJM1 whole entry): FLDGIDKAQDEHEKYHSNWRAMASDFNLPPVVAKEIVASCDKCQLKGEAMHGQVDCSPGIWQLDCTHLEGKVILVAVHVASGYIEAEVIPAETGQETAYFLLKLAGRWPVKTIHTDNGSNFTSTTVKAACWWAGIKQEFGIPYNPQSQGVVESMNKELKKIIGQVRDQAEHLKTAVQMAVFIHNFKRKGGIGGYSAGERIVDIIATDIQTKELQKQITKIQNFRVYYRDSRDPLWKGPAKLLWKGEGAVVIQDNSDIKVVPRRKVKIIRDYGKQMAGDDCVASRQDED
structure (smiles),measurement,setting,value
CCNc1[nH]c(=O)n(O)c(=O)c1C(N)=O,IC50,[1],> 100000 nM
O=C(NCc1ccccc1)c1c(Nc2ccc(-c3ccccc3)cc2)[nH]c(=O)n(O)c1=O,Activity,[2],13%
same,IC50,[1],> 100000 nM
same,Activity,[3],0%
CCNc1c(C(=O)NCc2ccc(F)cc2)c(=O)n(O)c(=O)n1C,Activity,[2],10%
same,IC50,[1],> 100000 nM
same,Activity,[3],6.5%
CCNc1[nH]c(=O)n(O)c(=O)c1C(=O)NCCCl,Activity,[2],100%
same,IC50,[1],> 100000 nM
same,Activity,[3],5.1%
CCNc1[nH]c(=O)n(O)c(=O)c1C(=O)NCc1cccc(F)c1,Activity,[2],90%
same,IC50,[1],68 nM
same,Activity,[3],100%
Cc1cn([C@H]2C[C@H](N=[N+]=[N-])[C@@H](CO)O2)c(=O)[nH]c1=O [ZIDOVUDINE],Ratio EC50,[4],1.4
same,Ratio EC50,[5],0.7
same,Ratio EC50,[6],0.5
same,Ratio EC50,[7],0.9
CCCNc1[nH]c(=O)n(O)c(=O)c1C(=O)NCc1ccccc1,Activity,[2],97%
same,IC50,[1],66 nM
same,Activity,[3],100%
CCNc1[nH]c(=O)n(O)c(=O)c1C(=O)NCc1ccc(F)cc1,CLH,[8],1240 µL/min/mg
same,PPB,[9],86.5%
same,selectivity ratio,[10],580
same,Activity,[2],99%
same,EC50,[11],33 nM
same,IC50,[12],11 nM
same,CLH,[13],< 0.1 µL/min/mg
same,EC50,[14],90 nM
same,t1/2,[15],> 24 h
same,IC50,[1],49 nM
same,Activity,[3],100%
same,CC50,[16],19000 nM
same,t1/2,[17],> 24 h
same,half-life,[18],> 24 h
same,solubility,[19],150 µM
same,PPB,[20],99.4%
CCNc1[nH]c(=O)n(O)c(=O)c1C(=O)NCc1cc(F)ccc1F,Activity,[2],87%
same,IC50,[1],68 nM
same,Activity,[3],92%
Nc1[nH]c(=O)n(O)c(=O)c1C(=O)NCc1ccccc1,Activity,[2],100%
same,IC50,[1],900 nM
same,Activity,[3],99%
CC(C)(C)Nc1[nH]c(=O)n(O)c(=O)c1C(=O)NCc1ccccc1,Activity,[2],17%
same,IC50,[1],81 nM
same,Activity,[3],0%
CCNc1[nH]c(=O)n(O)c(=O)c1C(=O)NCc1cc(F)ccc1Cl,Activity,[2],73%
same,IC50,[1],95 nM
same,Activity,[3],62%
CNc1[nH]c(=O)n(O)c(=O)c1C(=O)NCc1cccc(Cl)c1F,Activity,[2],100%
same,IC50,[1],110 nM
same,Activity,[3],100%
CCNc1[nH]c(=O)n(O)c(=O)c1C(=O)NCc1cc(F)cc(F)c1,Activity,[2],100%
same,IC50,[1],230 nM
same,Activity,[3],100%
CNc1[nH]c(=O)n(O)c(=O)c1C(=O)NCc1ccc(F)cc1,Activity,[2],89%
same,IC50,[1],110 nM
same,Activity,[3],100%
CCNc1[nH]c(=O)n(O)c(=O)c1C(=O)NCc1ccc(F)c(F)c1,selectivity ratio,[10],430
same,Activity,[2],100%
same,EC50,[11],49 nM
same,IC50,[12],26 nM
same,EC50,[14],300 nM
same,IC50,[1],77 nM
same,Activity,[3],100%
same,CC50,[16],21000 nM
CCNc1[nH]c(=O)n(O)c(=O)c1C(=O)NCc1cccc(Cl)c1F,CLH,[8],1065 µL/min/mg
same,PPB,[9],94%
same,Ratio EC50,[4],0.4
same,selectivity ratio,[10],1200
same,Activity,[2],100%
same,EC50,[11],15 nM
same,Ratio EC50,[5],2.4
same,IC50,[12],29 nM
same,Ratio EC50,[6],13
same,CLH,[13],< 0.1 µL/min/mg
same,EC50,[14],300 nM
same,t1/2,[15],> 24 h
same,IC50,[1],21 nM
same,Activity,[3],100%
same,CC50,[16],18000 nM
same,t1/2,[17],> 24 h
same,half-life,[18],> 24 h
same,solubility,[19],11 µM
same,PPB,[20],98.4%
same,Ratio EC50,[7],6.3
CCNc1[nH]c(=O)n(O)c(=O)c1C(=O)NCCc1ccccc1,Activity,[2],87%
same,IC50,[1],100 nM
same,Activity,[3],99%
O=C(NCc1ccccc1)c1c(Nc2ccccc2)[nH]c(=O)n(O)c1=O,Activity,[2],21%
same,IC50,[1],> 100000 nM
same,Activity,[3],0%
CCNc1[nH]c(=O)n(O)c(=O)c1C(=O)NCc1ccccc1,CLH,[8],732 µL/min/mg
same,PPB,[9],83.9%
same,selectivity ratio,[10],380
same,Activity,[2],100%
same,EC50,[11],61 nM
same,IC50,[12],42 nM
same,CLH,[21],355 µL/min
same,CLH,[13],< 0.1 µL/min/mg
same,EC50,[14],300 nM
same,t1/2,[15],> 24 h
same,IC50,[1],33 nM
same,Activity,[3],100%
same,CC50,[16],23000 nM
same,t1/2,[17],> 24 h
same,half-life,[18],> 24 h
same,solubility,[19],1091 µM
same,PPB,[20],99.1%
CCNc1[nH]c(=O)n(O)c(=O)c1C(=O)NCc1ccc(Cl)c(F)c1,Activity,[2],100%
same,EC50,[11],190 nM
same,IC50,[12],22 nM
same,EC50,[14],800 nM
same,IC50,[1],120 nM
same,Activity,[3],100%
same,CC50,[16],19000 nM
CNc1[nH]c(=O)n(O)c(=O)c1C(=O)NCc1ccccc1,CLH,[8],500 µL/min/mg
same,PPB,[9],70.9%
same,selectivity ratio,[10],70
same,Activity,[2],98%
same,EC50,[11],830 nM
same,IC50,[12],61 nM
same,CLH,[21],51 µL/min
same,CLH,[13],0.8 µL/min/mg
same,EC50,[14],3700 nM
same,t1/2,[15],> 24 h
same,IC50,[1],80 nM
same,Activity,[3],100%
same,CC50,[16],58000 nM
same,t1/2,[17],> 24 h
same,half-life,[18],> 24 h
same,solubility,[19],138 µM
same,PPB,[20],99.2%
CCNc1[nH]c(=O)n(O)c(=O)c1C(=O)NCc1ccc(F)cc1F,selectivity ratio,[10],1500
same,Activity,[2],92%
same,EC50,[11],32 nM
same,IC50,[12],10 nM
same,EC50,[14],70 nM
same,IC50,[1],48 to 68 nM
same,Activity,[3],100%
same,CC50,[16],47000 nM
O=C(NCc1ccccc1)c1c(NC2CC2)[nH]c(=O)n(O)c1=O,Activity,[2],91%
same,IC50,[1],210 nM
same,Activity,[3],98%
O=C(NCc1ccc(F)cc1)c1c2n(c(=O)n(O)c1=O)CCCN2,Activity,[2],5.5%
same,IC50,[1],430 nM
same,Activity,[3],0%
CC(C)Nc1[nH]c(=O)n(O)c(=O)c1C(=O)NCc1ccccc1,Activity,[2],90%
same,IC50,[1],150 nM
same,Activity,[3],98%
CCNc1[nH]c(=O)n(O)c(=O)c1C(=O)Nc1ccccc1,Activity,[2],27%
same,IC50,[1],35000 nM
same,Activity,[3],11%
CCCNc1[nH]c(=O)n(O)c(=O)c1C(=O)NCc1cccc(Cl)c1F,Activity,[2],48%
same,IC50,[1],58 nM
same,Activity,[3],33%
CCNc1[nH]c(=O)n(O)c(=O)c1C(=O)NCc1ccc(C)c(F)c1,CLH,[8],1342 µL/min/mg
same,PPB,[9],95.9%
same,selectivity ratio,[10],130
same,Activity,[2],100%
same,EC50,[11],150 nM
same,IC50,[12],20 nM
same,CLH,[21],357 µL/min
same,CLH,[13],< 0.1 µL/min/mg
same,EC50,[14],1300 nM
same,t1/2,[15],> 24 h
same,IC50,[1],51 nM
same,Activity,[3],100%
same,CC50,[16],20000 nM
same,t1/2,[17],> 24 h
same,half-life,[18],> 24 h
same,solubility,[19],81 µM
same,PPB,[20],98.9%
CCNc1[nH]c(=O)n(O)c(=O)c1C(=O)Oc1ccccc1,Activity,[2],100%
same,IC50,[1],> 100000 nM
same,Activity,[3],50%
CNc1[nH]c(=O)n(O)c(=O)c1C(=O)NCc1cccc(F)c1,Activity,[2],95%
same,IC50,[1],250 nM
same,Activity,[3],100%
